Most compounds without a hit are left out; they make up all but 6.4% or so of the library.
NR3A LBD binder – NR3A (human) ligand-binding domain modulation; NR3A LBD differential scanning fluorimetry, Tm shift; 0% = protein alone, 100% = glycine-bound protein; Tm shift relative to glycine control, % at 25 µM; hit rate 2.5% among 340,000;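 active means melting temperature shift of at least 10% of the positive control shift, at one fixed dose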
CHOP inhibitor – blocks CHOP induction under ER stress; CHO-K1 CHOP-promoter luciferase, tunicamycin-induced, 15-18 h; inhibition, % at 10 µM; hit rate 3.8% among 220,000; AID 2732;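 active means compounds that reduced the stress-induced luciferase reporter signal by more than about 70% of percent inhibition, limit read from the data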
TbMetRS inhib – Trypanosoma brucei MetRS inhibition; purified T. brucei MetRS, ATP depletion, Kinase-Glo luminescence; inhibition, % at 11.9 µM; hit rate 0.4% among 360,000; AID 624268;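 active means inhibition above a per-plate cutoff of the control wells' mean inhibition plus 3 SD, cut at about 5.5% in these data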
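technique = Kinase-Glo luminescence, ATP depletion format | system = purified MetRS (methionyl-tRNA synthetase) enzyme from Trypanosoma brucei | timing = 15 min preincubation, 2 h reaction, all 25 °C | evaluation = percent inhibition versus plate control medians | dosing = single dose, 11.9 µM final nominal, 0.9% final DMSO | also added = substrates ATP, L-methionine and bulk Escherichia coli tRNA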
MPTP block – inhibitors of mitochondrial permeability transition pore. isolated mouse mitochondria, Ca2+ swelling absorbance, 30 min. inhibition, % at 10 µM. hit rate 1.4% among 360,000. AID 602449;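 active means inhibition of 50% or more, scaled per plate between neutral and stimulator controls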
WT yeast gro inh – growth inhibition of WT yeast, mitochondrial fusion screen; mitochondrial fusion phenotypic screen, WT strain; inhibition, % at 10 µM; hit rate 2.1% among 190,000; in the data active means inhibition above about 58%; tested in S. cerevisiae
EBV gp42 inh – inhibitors of Epstein-Barr virus glycoprotein 42 | Q1HVG2 | Fluorescence polarization binding assay, mP read-out | inhibition, % (tested at 21.74 µM) | hit rate 0.42% among 220,000 | AID 1085; in the data active means inhibition above about 50%
Target sequence (Q1HVG2 whole entry, looked up): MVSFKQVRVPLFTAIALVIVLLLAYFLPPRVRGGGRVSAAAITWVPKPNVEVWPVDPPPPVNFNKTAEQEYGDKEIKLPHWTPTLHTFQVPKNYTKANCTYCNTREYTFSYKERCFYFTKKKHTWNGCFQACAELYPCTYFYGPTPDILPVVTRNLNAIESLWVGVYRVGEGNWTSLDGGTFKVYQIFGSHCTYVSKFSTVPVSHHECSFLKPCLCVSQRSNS
Numbers stand for hits; 0 = inactive; - = no result shown.

SMILES	NR3A LBD binder	CHOP inhibitor	TbMetRS inhib	MPTP block	WT yeast gro inh	EBV gp42 inh
COC(C(=O)NCc1ccc(C)cc1)c1ccccc1 (stereo not given)	0	0	0	0	0	0
Cc1cc(=O)[nH]c(CN2CCOCC2)n1	0	0	0	0	0	0
COC(=O)C/C(N)=C(\C#N)C(=O)OC	0	0	0	0	-	0
COc1ccc(C2CC(c3cc(Br)ccc3F)n3nnnc3N2)cc1 (stereo not given)	0	0	0	0	0	0
CCCc1[nH]n(-c2ccc([N+](=O)[O-])cc2)c(=O)c1C=NCCc1c[nH]c2ccccc12	22	0	0	0	0	0
CC(C)(C)C1CCc2c(sc(NC(=O)c3cccs3)c2C(=O)N2CCCCC2)C1 (stereo not given)	0	0	0	0	62	0
CN(C)S(=O)(=O)c1cccc(NC(=O)CNc2cccc(S(=O)(=O)N3CCCCC3)c2)c1	-	-	0	0	-	-
COc1ccc2[nH]cc(CCNC(=O)Nc3ccccc3)c2c1	0	-	0	0	-	-
Cc1ccc(C2=NNC(=O)C(c3c[nH]c4ccccc34)C2)cc1 (stereo not given)	0	0	0	0	0	0
COc1cccc(NC(=O)c2sc(NC(=O)c3ccncc3)nc2C)c1	0	0	0	0	-	0
COc1ccc(C2=CSC(/N=C/c3ccc(F)cc3)=NN2)cc1	21	0	0	0	0	0
COCCCNC(=O)C[C@H]1C[C@H](C(=O)N2CCCCC2)[C@@]2(C)c3[nH]c4ccc(Cl)cc4c3CCN2C1=O	0	-	0	0	-	-
COc1ccc(Nc2cc(Nc3cc(OC)c(OC)c(OC)c3)ncn2)cc1	14	-	0	0	-	-
CCN(CC)S(=O)(=O)c1ccc(O)c(NC(=O)c2cc(-c3cc(OC)c(OC)c(OC)c3)nc3ccccc23)c1	17	-	0	0	-	-
Cc1nnc(N2C(=O)C(O)=C(C(=O)c3ccco3)C2c2ccc(F)cc2)s1 (stereo not given)	0	0	0	0	0	76.2
Cc1nc2nc(C)c(NS(=O)(=O)c3ccc4c(c3)CCCC4)c(=O)n2[nH]1	0	-	0	0	-	-
CCN(CC)c1ccc(C(=S)NCc2ccccc2)cc1	0	0	0	0	67.1	0
CC(=O)Nc1ccc(S(=O)(=O)Nc2nc3ccccc3nc2Cl)cc1	38	-	0	0	-	-
O=C(CC1S/C(=N/N=C/C=C/c2ccccc2)NC1=O)Nc1ccc(Cl)c(Cl)c1 (stereo not given)	37.3	0	0	0	0	0
COc1cc(CN(CC(C)C)S(=O)(=O)c2ccccc2Br)cc(OC)c1	0	-	0	0	-	-
Cc1nc(N2CCOCC2)c2c(C)c(C(=O)Nc3ccccc3C(F)(F)F)sc2n1	0	0	0	0	0	0
O=C(O)COc1ccc(/C=N/NC(=O)c2ccc(-c3csc(Nc4ccc(Cl)cc4)n3)cc2)cc1	0	0	0	0	-	92.5
Cc1nc(SCC(=O)Nc2nccs2)c(C#N)c(C)c1C	0	-	0	0	-	-
CCCc1cc(-c2nc(-c3ccc(Br)cc3)cs2)ccn1	0	0	0	0	68.7	0
c1ccc(Oc2nc3ccccc3n3cccc23)cc1	0	70	0	0	0	0
SMILES	NR3A LBD binder	CHOP inhibitor	TbMetRS inhib	MPTP block	WT yeast gro inh	EBV gp42 inh
Cc1ccc(NC(=O)COC(=O)C2CC(=O)N(Cc3ccccc3)C2)cc1S(=O)(=O)N(C)C (stereo not given)	0	0	0	0	0	0
C=CCOc1ccc(CNCc2cccnc2)cc1	0	-	0	0	-	-
O=C(CN1CCN(C(=O)c2ccco2)CC1)Nc1cc(C(F)(F)F)ccc1Cl	14.2	0	0	0	0	0
CC(C)(C)NS(=O)(=O)c1cnc(Cl)c(Cl)c1	0	0	0	0	60	0
C=CCn1c(SCC(=O)c2ccc(OC)cc2)nnc1-c1cc2cccc(OC)c2o1	0	0	0	0	0	0
CCC(C(=O)OC)n1c(-c2ccccc2)nc2ccccc2c1=O (stereo not given)	0	71	0	0	60	0
COC(=O)[C@]1(C)N[C@H](CN(C)C(=O)Nc2ccc(OC)cc2)[C@@H]2C(=O)N(Cc3ccccc3)C(=O)[C@@H]21	0	-	0	0	-	-
O=C(NC(=S)Nc1ccc(O)cc1)c1ccccc1Cl	16	0	0	0	0	0
COC(=O)[C@@]12C[C@@H](CC(=O)NCc3ccc(C)o3)C(=O)N(Cc3cccc4ccccc34)C1=CCC(C)(C)C2	-	-	0	0	-	-
COc1ccc(-c2c/c(=N\c3nc(-c4ccccc4)c(C)s3)c3ccccc3o2)cc1O	15	-	0	0	0	0
Cc1ccc(S(=O)(=O)N2CN(Cc3ccco3)c3nc4ccccc4nc32)cc1	0	0	0	0	0	0
O=C1NC[C@H](CCCCN2C[C@H](Cc3ccccc3)N(CCc3ccccc3)C(=O)C2=O)N(CCC2CCCCC2)C1=O	-	-	0	0	-	-
C=CCc1cccc(/C=N/c2ncccc2O)c1O	0	0	0	0	0	0
CSc1ccc(Cl)c(C(=O)NCCOc2cc(C(C)C)ccc2C)c1	0	0	0	0	67	0

High-throughput results as filed in PubChem.
